Bioassay records (PubChem BioAssay)
Compounds with a hit are over-represented: about 1.3% of the library has one in this group of screens.
procasp3 activ – activates human procaspase-3; activation, % at 8.5 µM; actives 0.11% (n = 330,000); recombinant procaspase-3 D3A, Ac-DEVD-pNA absorbance 405 nm;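 active = activation above the mean of all tested compounds plus 3 SD, cut at about 21% in these data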;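 also: 0% = DMSO alone and 100% = DMSO wells spiked with extra 5 µM PC-3 D3A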
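Evaluation: percent activation relative to control range; Material: Procaspase-3 D3A mutant, all three cleavage aspartates alanine; Compound: single dose, 8.5 µM nominal compound, 0.8% DMSO; Replication: one well per compound; Signal: absorbance at 405 nm, 0 and 120 min; Schedule: 1 h preincubation plus 2 h reaction at 25 °C.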
CHT block – inhibitors of human choline transporter CHT. Q9GZV3. CHT-expressing cells, membrane potential dye, choline response; hits give low values. B-score at 10 µM. actives 0.86% (n = 310,000);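 active = B-score over 3 SD under the library average, and starting fluorescence ratio not unusually high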;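 also: choline stimulus applied at its EC90 after an EC20 pre-addition; B-score computed on integrated fluorescence ratio after choline addition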
Target sequence (Q9GZV3 whole entry, looked up): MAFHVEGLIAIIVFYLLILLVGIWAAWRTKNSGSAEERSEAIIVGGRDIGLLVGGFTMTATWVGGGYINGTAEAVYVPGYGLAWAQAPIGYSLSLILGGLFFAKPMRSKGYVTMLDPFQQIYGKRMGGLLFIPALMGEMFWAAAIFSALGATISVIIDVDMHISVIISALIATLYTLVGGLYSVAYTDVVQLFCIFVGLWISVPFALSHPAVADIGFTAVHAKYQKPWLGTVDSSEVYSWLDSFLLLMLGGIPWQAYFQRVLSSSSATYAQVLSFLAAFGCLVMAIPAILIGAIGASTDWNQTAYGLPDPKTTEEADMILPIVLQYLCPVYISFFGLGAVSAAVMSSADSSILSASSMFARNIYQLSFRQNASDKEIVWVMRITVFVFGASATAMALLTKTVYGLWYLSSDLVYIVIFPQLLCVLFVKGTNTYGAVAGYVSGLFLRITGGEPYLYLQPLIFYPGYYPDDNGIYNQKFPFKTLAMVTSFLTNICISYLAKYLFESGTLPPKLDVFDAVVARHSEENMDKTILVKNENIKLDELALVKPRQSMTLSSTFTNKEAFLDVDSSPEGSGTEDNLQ
CHT allo act – allosteric activators of human choline transporter CHT; CHT-expressing cells, membrane potential dye, choline EC20; hits give high values; LV-AA mutant CHT in HEK293 cells; actives 0.49% (n = 310,000); B-score at 10 µM;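 active = initial fluorescence not abnormally high and integrated response B-score, plate-corrected, over 3 SD above library mean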
procasp7 counter – counter-screen: procaspase-7 (human) activation. P55210. recombinant procaspase-7, Ac-DEVD-pNA absorbance 405 nm; D23A/D198A/D206A triple mutant, cannot self-cleave; scale: DMSO 0, 5 µM enzyme 100. activation, % at 8.5 µM. actives 0.093% (n = 330,000);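 active = percent activation above the screen-wide mean plus 3 SD, cut at about 25% in these data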
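signal = Epi-absorbance of released pNA at 405 nm, two timepoints | assay system = Uncleavable procaspase-7 mutant enzyme | reagent = Ac-DEVD-pNA substrate, 400 µM as added | times = 1 h enzyme–compound preincubation and 2 h substrate reaction, both 25 °C | benchmarks = low DMSO alone, high DMSO plus 5 µM PC-7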
CHT act confirm – human CHT activation, confirmatory screen; activation, % at 10 µM; AID 504833; CHT-expressing cells, membrane potential dye fluorescence (FDSS); % of choline EC20–EC90 response window; HEK293 expressing CHT LV-AA mutant; choline added at its EC20; actives 91% (n = 2,500); shares compounds with CHT allo act;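 active = primary screen active, with duplicate mean activation above negative control mean plus 3 SD, cut at about 11% in these data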
HEK293 MP dye – CHT activator counter-screen hit in parental HEK293 cells; actives 62% (n = 2,500); membrane potential dye fluorescence (FDSS); measured after EC20 choline addition; shares compounds with CHT allo act; ratio readout change at 10 µM, hits read low;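 active = duplicate-averaged ratio beyond 3 SD from buffer wells, up or down, though filed actives are nearly all decreases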
The depositor's hits bear a star; i = inactive; · = no result given.

SMILES | procasp3 activ | CHT block | CHT allo act | procasp7 counter | CHT act confirm | HEK293 MP dye
CCc1cccc(OCCn2nc(C(=O)O)c3ccccc3c2=O)c1 | 3.1 | i | i | 5.0 | 30.3* | i
Oc1ccc(Br)cc1/C=N/n1c(-c2ccccc2)n[nH]c1=S | 0.4 | i | i | -11.0 | · | ·
CCOC(=O)c1c(CSc2ccsc2)n(C)c2cc(Br)c(O)c(CN(C)C)c12 | 3.8 | i | 6.79* | 4.8 | 40.3* | i
CCN1C(N(C)CCc2cccs2)=N[C@@H](c2ccccc2)C(C(=O)OC)=C1C | 4.0 | i | 13* | 13.8 | 25.5* | i
CCOc1ccc(Br)cc1CNCc1cccnc1 | · | i | i | · | · | ·
COc1ccc(C2=NC(C)(C)Cc3cc(OC)c(OC)cc32)cc1OC | 4.0 | i | i | 4.3 | 72.2* | -82.7*
COCc1cc(C)nc(SCC[N+](C)(C)CC(=O)Nc2ccccc2)c1C#N | 4.9 | i | i | 10.3 | 36.9* | -28.4*
Cn1c(SCc2nc(-c3ccccc3)no2)nnc1-c1cccs1 | -8.5 | i | i | -12.4 | · | ·
COc1ccc(-n2cc(-c3ccccc3)[n+]3c2CCCCC3)cc1 | -3.4 | i | 6.51* | 0.5 | 55.2* | i
Cn1c(=O)[nH]c(=O)c2c1nc(N1CCN(c3ccccc3)CC1)n2CCSc1ncccn1 | 8.8 | i | i | -2.0 | 36.7* | i
COc1ccc(CCN=C(C)c2cc(C)c(C)cc2O)cc1OC | -1.7 | i | i | 7.1 | · | ·
Cc1ccccc1C(=O)NNC(=O)c1cc(S(=O)(=O)N2CCOCC2)ccc1C | 8.4 | · | · | 1.4 | · | ·
Cc1cc(C)c(OCC(=O)OC(C)C(=O)N2CCc3ccccc32)c(C)c1 (stereo not given) | -4.7 | i | i | -1.3 | · | ·
COC(=O)CCCC1=CC2=C(c3ccccc3)C(=O)C(C)(OC(=O)C3CCCC3)C(=O)C2=CN1C1CCCC1 (stereo not given) | -3.3 | i | 11.2* | -9.2 | 36.4* | i
CN(Cc1ccc(F)cc1)C(=O)c1sccc1-c1ccccc1 | · | i | 6.7* | · | 37.4* | i
CCC(C)NC(=O)CSc1ccc(Cl)cc1 (stereo not given) | 1.5 | i | i | -0.3 | · | ·
Clc1ccc(C[n+]2cc(-c3ccccc3)n3c2CCC3)cc1Cl | 11.0 | i | 7.84* | 0.1 | 18.2* | -27.4*
CCN(CC)C(=O)[C@H]1CC(CC(=O)NC/C=C(\C)CCC=C(C)C)C(=O)N2CCc3c([nH]c4ccccc34)[C@]12C (stereo not given in full) | -4.9 | · | · | 10.6 | · | ·
Cc1cc(NCCc2ccccc2F)n2ncnc2n1 | 5.6 | i | i | 6.4 | · | ·
COc1ccc(/C=C2\COc3ccccc3C2=O)cc1OC | -12.7 | i | i | 5.9 | · | ·
NS(=O)(=O)c1ccc(CCNC(=O)CSc2nc3ccsc3c(=O)n2C2CC2)cc1 | 12.3 | i | i | 2.6 | · | ·
CCN1C(N(C)CCc2c[nH]c3ccccc23)=N[C@@H](c2cccc(C(F)(F)F)c2)C(C(=O)OC)=C1C | -3.5 | · | · | 2.9 | · | ·
CCc1cccc(C)c1NC(=O)CN(C)Cc1ccc(Br)cc1 | 6.7 | i | i | -0.1 | 23.9* | i
Cc1ccc(C2(C)NC(=O)N(CC(=O)N3c4ccccc4NC(=O)CC3C)C2=O)cc1 (stereo not given) | -8.5 | · | · | -5.7 | · | ·
Cc1ccc(-n2c(SCCN)nnc2-c2cccc(C)c2)cc1 | -7.7 | i | i | -1.2 | 17.4* | i
SMILES | procasp3 activ | CHT block | CHT allo act | procasp7 counter | CHT act confirm | HEK293 MP dye
C=CCSc1nnc(-c2ccccc2N=Cc2c(C)[nH]n(-c3ccccc3)c2=O)c(=O)[nH]1 | -13.4 | i | i | -12.9 | · | ·
O=C(c1cccc(-c2ccccc2F)c1)N1CC[C@@H](N2CCC(O)CC2)[C@H](O)C1 | -8.0 | i | i | 1.1 | · | ·
OC(C#CCCN1CCCCC1)(c1ccccc1)C1CCCCC1 (stereo not given) | -4.7 | i | 7.48* | 7.8 | 17.8* | i
CC(C)CCn1c(NCCN(C)C)nc2c1c(=O)[nH]c(=O)n2C | 4.6 | i | i | 8.1 | 25.6* | -41.2*
COc1cc([N+](=O)[O-])ccc1NC(=O)C[n+]1cccc(C)c1 | 6.5 | i | i | -3.7 | · | ·
COc1ccc(-c2nc(-c3ccncc3)no2)c(OC)c1 | 0.4 | i | i | -2.9 | · | ·
Cc1ccc(N2C(=O)c3cccc4cccc(c34)C2=O)cc1 | 3.1 | i | i | -4.0 | · | ·
c1ccc(Nc2c3c(nc4ncnn24)CCC3)cc1 | 11.8 | i | i | 2.9 | · | ·
COc1ccc(OC)c(NC(=O)COC(=O)c2c(C)noc2C)c1 | -4.5 | · | · | 3.0 | · | ·
C#CCOCCOCCOCCNc1nc(N2CCN(C(=O)C([C@@H](C)CC)n3cc(C(N)COC(=O)C(F)(F)F)nn3)CC2)nc(N2CCN(C(=O)[C@H](CCC(=O)O)n3cc(C(N)CC(C)C)nn3)CC2)n1 (stereo not given in full) | 1.2 | i | i | -3.4 | · | ·
Cc1ccc2ccc3cccnc3c2n1 | 1.4 | i | 6.88* | -9.2 | 55.4* | -73*
O=[N+]([O-])c1ccc(C[n+]2cc(-c3ccc(Cl)c(Cl)c3)n3c2CCCCC3)cc1 | 4.4 | i | i | 11.4 | 33.8* | -33.1*
CC(OC(=O)CCN1C(=O)C2CC=CCC2C1=O)C(=O)c1ccc(F)cc1 (stereo not given) | -4.2 | · | · | 0.8 | · | ·
CSc1nnc(SCC(=O)Nc2ccc3[nH]c(=O)[nH]c3c2)s1 | 4.9 | · | · | -2.6 | · | ·
CC1=Nc2ccc(C)c3nc(C)cc(c23)N1c1ccc(C)cc1 | -11.7 | i | 8.53* | -7.4 | 41.5* | -59.8*
Cc1ccc(S(=O)(=O)N(C)C)cc1NC(=O)COC(=O)CCC1CCCCC1 | 4.2 | i | i | 4.8 | · | ·
O=C(CCC(=O)N(CC(=O)NC1CCCCC1)Cc1ccccc1)Nc1nccs1 | -7.7 | i | i | 1.4 | · | ·
